Reference: ChEMBL document CHEMBL3745620, “Design and Synthesis of DiselenoBisBenzamides (DISeBAs) as Nucleocapsid Protein 7 (NCp7) Inhibitors with anti-HIV Activity” (J Med Chem, 2015)
pEC50: −log10 of the molar value. Active and inactive are the calls of the source. No cut-off for these calls is given here.

Experiments:
[1] = Selectivity index, ratio of CC50 for human MT4 cells to EC50 for HIV1 3B; assay type: toxicity, cell-based; details: read-out: Ratio CC50/EC50
How it was run: (§1)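 Compounds added at start in serial 5-fold dilutions, triplicate wells, to mock- and virus-infected cells (100-300 CCID50 per well). After 5 days, viability by MTT reduction (OD540). Mean ± SD, at least two experiments.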

[2] = system: Human immunodeficiency virus 1; experiment: Antiviral activity against HIV1 3B infected in human MT4 cells assessed as protection against virus-induced cytopathic effect after 5 days by MTT assay; assay type: functional, organism-based; details: Human immunodeficiency virus 1, 3B, MT4, 120 h
How it was run: (§2)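 MT-4 cells in RPMI 1640 with 10% heat-inactivated FCS, resuspended at 6 x 10^5 cells/ml. Compounds added at start in serial 5-fold dilutions, triplicate wells, to mock- and virus-infected cells (100-300 CCID50 per well). After 5 days, viability by MTT reduction (OD540). […] Mean ± SD, at least two experiments.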

[3] = system: Human immunodeficiency virus 1; experiment: Antiviral activity against HIV1 3B infected in human MT4 cells assessed as inhibition of viral replication by measuring p24 Ag production at 2 ug/ml measured at 31 hrs post infection by ELISA; assay type: functional, organism-based
How it was run: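 MT-4 cells infected with HIV-1 IIIB at m.o.i. 0.5, 1 h adsorption, then seeded at 45,000 cells/well at 37°C. Compound added at times from 0 to 25 h post-infection. Read-out was p24 in supernatant by ELISA at 31 h post-infection.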

[4] = Selectivity index, ratio of CC50 for human MT4 cells to EC50 for HIV-2 ROD; assay type: toxicity, cell-based; details: read-out: Ratio CC50/EC50; how it was run: as §1
[5] = system: Human immunodeficiency virus 2; experiment: Antiviral activity against HIV2 ROD infected in human MT4 cells assessed as protection against virus-induced cytopathic effect after 5 days by MTT assay; assay type: functional, organism-based; details: Human immunodeficiency virus 2, ISOLATE ROD, MT4, 120 h; how it was run: as §2
[6] = Cytotoxicity against human MT4 cells assessed as cell viability after 5 days by MTT assay; assay type: cell-based; how it was run: as §1
HuT78 = experiment: Inhibition of NCp7 of HIV1 3B persistently infected in HUT78 cells assessed as accumulation of unprocessed Gag polyprotein after 43 hrs by Western blot analysis; assay type: cell-based; details: Human immunodeficiency virus 1
How it was run: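 Washed HuT-78(IIIB) cells (2x10^5 in 1 ml) treated with compound for 43 h at 37°C. Virions pelleted from clarified supernatant (36,670 g, 2 h, 4°C), lysed, run on SDS-PAGE and transferred to PVDF. Blot probed with mouse anti-p24 (1:5000), then HRP anti-mouse (1:2500), with chemiluminescent detection.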

[7] = Antiviral activity against nevirapine-resistant SIV mac251 infected in human MT4 cells; assay type: functional, cell-based; details: Simian immunodeficiency virus
How it was run: (§3)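 MT-4 cells in RPMI 1640 with 10% heat-inactivated FCS were infected at the start of the experiment, with compound added across serial 5-fold dilutions in triplicate wells. Cells were seeded at 6 x 10^5 cells/ml. After 5 days, protection against virus-induced cytopathic effect was read by MTT reduction at OD540. […] Values are means ± SD of at least two experiments.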

[8] = system: Human immunodeficiency virus 1; experiment: Antiviral activity against ritonavir-resistant HIV1 B12 harboring […] L10I/I15V/I54V/L63P/V82A/I85V mutant infected in human MT4 cells; assay type: functional, organism-based; details: Human immunodeficiency virus 1, B12, MT4; how it was run: as §3
[9] = system: Human immunodeficiency virus 1; experiment: Antiviral activity against HIV1 3B persistently infected in HUT78 cells assessed as reduction of p24 production after 43 hrs by ELISA; assay type: functional, organism-based; details: Human immunodeficiency virus 1, 3B, HuT78, 43 h
How it was run: (§4)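 Chronically HIV-1 IIIB-infected HuT-78 cells washed four times in PBS to remove free virions and seeded at 2 × 10^5 cells/well with 7 serial 5-fold compound dilutions for 43 h at 37°C. Supernatant p24 measured by ELISA. Cytotoxicity was run in parallel by MTT plus microscopy. SI = CC50/EC50. Mean ± SD, ≥2 experiments.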

[10] = system: Human immunodeficiency virus 1; experiment: Antiviral activity against ritonavir-resistant HIV1 3B/RIT infected in human MT4 cells; assay type: functional, organism-based; details: Human immunodeficiency virus 1, 3B/RIT; how it was run: as §3
[11] = Selectivity index, ratio of CC50 for human HUT78 cells to EC50 for HIV1 3B; assay type: toxicity, cell-based; details: read-out: Ratio CC50/EC50; how it was run: as §4
[12] = Cytotoxicity against human HUT78 cells assessed as reduction in cell viability after 5 days by MTT assay; assay type: cell-based
[13] = system: Human immunodeficiency virus 1; experiment: Antiviral activity against NRTI/NNRTI-resistant HIV1 L6 harboring reverse transcriptase V75I/F77L/K103N/F116Y/Q151M/M184V mutant infected in human MT4 cells; assay type: functional, organism-based; details: Human immunodeficiency virus 1, L6, MT4; how it was run: as §3
[14] = system: Human immunodeficiency virus 1; experiment: Antiviral activity against NNRTI-resistant HIV1 RES056 harboring reverse transcriptase K103N/181C double mutant infected in human MT4 cells; assay type: functional, organism-based; details: Human immunodeficiency virus 1, RES056, MT4; how it was run: as §3

Structure (SMILES) | selectivity ratio [1] | pEC50 [2] | inhibition [3] | selectivity ratio [4] | pEC50 [5] | CC50 at 120 h [6] [µM] | inhibition (HuT78) | pEC50 [7] | pEC50 [8] | pEC50 [9] | pEC50 [10] | selectivity ratio [11] | CC50 at 120 h [12] [µM] | pEC50 [13] | pEC50 [14]
COC(=O)C[C@H](NC(=O)c1ccccc1[Se][Se]c1ccccc1C(=O)N[C@@H](CC(=O)OC)C(=O)OC)C(=O)OC | ≤ 3 | ≤ 5.50 | Active | ≤ 3 | ≤ 5.56 | 9.74 |  |  |  |  |  |  |  |  | 
CCOC(=O)CC[C@H](NC(=O)c1ccccc1[Se][Se]c1ccccc1C(=O)N[C@@H](CCC(=O)OCC)C(=O)OCC)C(=O)OCC | ≤ 4 | ≤ 6.17 | Active | ≤ 4 | ≤ 6.14 | 2.8 |  |  |  |  |  |  |  |  | 
CC(C)c1nc(CN(C)C(=O)N[C@H](C(=O)N[C@@H](Cc2ccccc2)C[C@H](O)[C@H](Cc2ccccc2)NC(=O)OCc2cncs2)C(C)C)cs1 [RITONAVIR] |  | 7.05 | Active |  | 6.85 |  | Dose-dependent effect | 6.85 | 5.89 | 4.54 | 5.56 |  |  |  | 
O=C(O)C[C@H](NC(=O)c1ccccc1[Se][Se]c1ccccc1C(=O)N[C@@H](CC(=O)O)C(=O)O)C(=O)O | < 1 | < 3.82 | Active | < 1 | < 3.82 | 151 | Dose-dependent effect |  |  |  |  |  |  |  | 
CCOC(=O)CNC(=O)c1ccccc1[Se][Se]c1ccccc1C(=O)NCC(=O)OCC | 7 | 6.04 | Active | 9 | 6.13 | 6.26 |  |  |  |  |  |  |  |  | 
NS(=O)(=O)c1ccc(NC(=O)c2ccccc2[Se][Se]c2ccccc2C(=O)Nc2ccc(S(N)(=O)=O)cc2)cc1 | 6 | 5.55 | Active | 6 | 5.52 | 17.4 | Dose-dependent effect |  |  | 5.08 |  | > 4 | > 35 |  | 
CC(C)[C@H](NC(=O)c1ccccc1[Se][Se]c1ccccc1C(=O)N[C@H](C(=O)O)C(C)C)C(=O)O | 10 | 4.86 | Active | 9 | 4.84 | 136 | Dose-dependent effect |  |  |  |  |  |  |  | 
NS(=O)(=O)c1ccc(NC(=O)c2ccccc2SSc2ccccc2C(=O)Nc2ccc(S(N)(=O)=O)cc2)cc1 | 6 | 5.52 |  | 30 | 6.25 | 10.5 |  |  |  | 5.58 |  | 6.9 | 18.4 |  | 
COC(=O)[C@@H]1CCCN1C(=O)c1ccccc1[Se][Se]c1ccccc1C(=O)N1CCC[C@H]1C(=O)OC | ≤ 2 | ≤ 5.36 | Active | 2 | 5.34 | 10.1 |  |  |  |  |  |  |  |  | 
NS(=O)(=O)c1ccc(OC(=O)c2ccccc2[Se][Se]c2ccccc2C(=O)Oc2ccc(S(N)(=O)=O)cc2)cc1 | < 1 | < 4.73 | Active | < 1 | < 4.73 | 18.6 | Dose-dependent effect |  |  |  |  |  |  |  | 
O=C(O)CNC(=O)c1ccccc1SSc1ccccc1C(=O)NCC(=O)O | < 1 | < 4.24 | Active | < 1 | < 4.24 | 58.1 |  |  |  |  |  |  |  |  | 
CC[C@H](C)[C@H](NC(=O)c1ccccc1[Se][Se]c1ccccc1C(=O)N[C@H](C(=O)OC)[C@@H](C)CC)C(=O)OC | 4 | 6.08 | Active | ≤ 2 | ≤ 5.90 | 2.99 |  |  |  |  |  |  |  |  | 
O=C(O)[C@@H]1CCCN1C(=O)c1ccccc1[Se][Se]c1ccccc1C(=O)N1CCC[C@H]1C(=O)O | < 1 | < 3.82 | Active | < 1 | < 3.82 | 152 | Dose-dependent effect |  |  |  |  |  |  |  | 
COC(=O)[C@H](C)NC(=O)c1ccccc1[Se][Se]c1ccccc1C(=O)N[C@@H](C)C(=O)OC | 5 | 5.50 | Active | 8 | 5.71 | 15.8 |  |  |  |  |  |  |  |  | 
Cc1ccnc2c1NC(=O)c1cccnc1N2C1CC1 [NEVIRAPINE] | > 60 | 6.55 |  |  | < 4.82 | > 15 |  | < 4.82 |  | 6.59 |  |  | > 14 | < 4.82 | < 4.82
CC1CNC(=O)c2ccccc2SSc2ccccc2C(=O)N1 (stereo not drawn) |  |  |  |  |  |  | Dose-dependent effect |  |  | < 5.12 |  | > 54 | > 7.5 |  | 
C[C@H](NC(=O)c1ccccc1[Se][Se]c1ccccc1C(=O)N[C@@H](C)C(=O)O)C(=O)O | 13 | 4.99 | Active | 26 | 5.27 | 138 | Dose-dependent effect |  |  |  |  |  |  |  | 
NS(=O)(=O)c1ccc(NC(=O)c2cccnc2[Se][Se]c2ncccc2C(=O)Nc2ccc(S(N)(=O)=O)cc2)cc1 | 5 | 5.42 | Active | ≤ 6 | ≤ 5.51 | 19.2 | Dose-dependent effect |  |  |  |  |  |  |  | 
